From ChEMBL document CHEMBL3272249, “Esters of N-tert-butylarterenol. Long-acting new bronchodilators with reduced cardiac effects” (J Med Chem, 1976)

Key:
Canis familiaris [1] = test: Cardiotoxicity in spontaneously respiring dog assessed as degree of increase in heart rate at 0.35 to 2 mg/kg, iv relative to control; format: toxicity, organism-based, Canis lupus familiaris; design: dose 0.35-2 mg/kg, route intravenous; details: in vivo
How it was run: (§1)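 Anesthetized, spontaneously respiring dogs. Heart rate monitored by lead II EKG; blood pressure from right femoral artery by pressure transducer. Rise in heart rate (beats/min) scored ±=5-15, +=20-40, ++=40-60, +++=>60, n>4/dose; duration of the rise in h. Drug stocks freshly made in distilled water, diluted in physiological saline, kept on ice.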

Canis familiaris [2] = test: Cardiotoxicity in spontaneously respiring dog assessed as degree of increase in heart rate at 50 to 300 mg/kg, id relative to control; format: toxicity, organism-based, Canis lupus familiaris; design: dose 50-300 mg/kg, route intraduodenal; details: in vivo, other; how it was run: as §1
Canis familiaris [3] = test: Cardiotoxicity in spontaneously respiring dog assessed as degree of increase in heart rate at 150 to 300 mg/kg, it relative to control; format: toxicity, organism-based, Canis lupus familiaris; design: dose 150-300 mg/kg, route endotracheal; details: in vivo, inhaled_or_intranasal; how it was run: as §1
Canis familiaris [4] = test: Cardiotoxicity in spontaneously respiring dog assessed as time of increase in heart rate at 0.35 to 2 mg/kg, iv relative to control; format: toxicity, organism-based, Canis lupus familiaris; design: dose 0.35-2 mg/kg, route intravenous; details: in vivo; how it was run: as §1
Canis familiaris [5] = test: Cardiotoxicity in spontaneously respiring dog assessed as time of increase in heart rate at 50 to 300 mg/kg, id relative to control; format: toxicity, organism-based, Canis lupus familiaris; design: dose 50-300 mg/kg, route intraduodenal; details: in vivo, other; how it was run: as §1
Canis familiaris [6] = test: Cardiotoxicity in spontaneously respiring dog assessed as time of increase in heart rate at 150 to 300 mg/kg, it relative to control; format: toxicity, organism-based, Canis lupus familiaris; design: dose 150-300 mg/kg, route endotracheal; details: in vivo, inhaled_or_intranasal; how it was run: as §1
Canis familiaris [7] = test: Bronchodilator activity in dog assessed as time of inhibition of carbachol or histamine-induced bronchoconstriction at 0.35 to 2 mg/kg, iv relative to control; format: functional, Canis lupus familiaris; details: dose mg/kg 0.35-2
How it was run: (§2)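 Dog with airway cannulated through a nonbreathing valve. Bronchoconstriction induced by iv carbachol (2–4 µg/kg) or histamine diphosphate (20–50 µg/kg); airway pressure recorded by pressure transducer. Each compound tested against both agonists in different animals, and results were combined and averaged. Bronchodilation = % inhibition of control constriction; degree scored as +, ++, +++ (20-45, 45-70, >70%) from higher dose, ≥3 dogs/dose; duration in h.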

Canis familiaris [8] = test: Bronchodilator activity in dog assessed as time of inhibition of carbachol or histamine-induced bronchoconstriction at 50 to 300 mg/kg, id relative to control; format: functional, Canis lupus familiaris; details: dose mg/kg 50-300; route intraduodenal; how it was run: as §2
Canis familiaris [9] = test: Bronchodilator activity in dog assessed as time of inhibition of carbachol or histamine-induced bronchoconstriction at 150 to 300 mg/kg, it relative to control; format: functional, Canis lupus familiaris; details: dose mg/kg 150-300; route endotracheal; how it was run: as §2
Canis familiaris [10] = test: Bronchodilator activity in dog assessed as degree of inhibition of carbachol or histamine-induced bronchoconstriction at 0.35 to 2 mg/kg, iv relative to control; format: functional, Canis lupus familiaris; details: dose mg/kg 0.35-2; how it was run: as §2
Canis familiaris [11] = test: Bronchodilator activity in dog assessed as degree of inhibition of carbachol or histamine-induced bronchoconstriction at 50 to 300 mg/kg, id relative to control; format: functional, Canis lupus familiaris; details: dose mg/kg 50-300; route intraduodenal; how it was run: as §2
Canis familiaris [12] = test: Bronchodilator activity in dog assessed as degree of inhibition of carbachol or histamine-induced bronchoconstriction at 150 to 300 mg/kg, it relative to control; format: functional, Canis lupus familiaris; details: dose mg/kg 150-300; route endotracheal; how it was run: as §2
Canis familiaris [13] = test: Cardiotoxicity in spontaneously respiring dog assessed as degree of increase in heart rate at 25 to 50 mg/kg, iv relative to control; format: toxicity, organism-based, Canis lupus familiaris; design: dose 25-50 mg/kg, route intravenous; details: in vivo
How it was run: (§3)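 Anesthetized, spontaneously respiring dogs. Heart rate was taken from a lead II EKG, and blood pressure from the right femoral artery by transducer. The increase in heart rate (beats/min) was scored on a graded scale with more than 4 dogs per dose, and its duration was recorded. Drugs were dissolved fresh in distilled water, diluted in physiological saline and kept on ice.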

Canis familiaris [14] = test: Cardiotoxicity in spontaneously respiring dog assessed as degree of increase in heart rate at 520 to 1040 mg/kg, it relative to control; format: toxicity, organism-based, Canis lupus familiaris; design: dose 520-1040 mg/kg, route endotracheal; details: in vivo, inhaled_or_intranasal; how it was run: as §3
Canis familiaris [15] = test: Cardiotoxicity in spontaneously respiring dog assessed as time of increase in heart rate at 25 to 50 mg/kg, iv relative to control; format: toxicity, organism-based, Canis lupus familiaris; design: dose 25-50 mg/kg, route intravenous; details: in vivo; how it was run: as §3
Canis familiaris [16] = test: Cardiotoxicity in spontaneously respiring dog assessed as time of increase in heart rate at 520 to 1040 mg/kg, it relative to control; format: toxicity, organism-based, Canis lupus familiaris; design: dose 520-1040 mg/kg, route endotracheal; details: in vivo, inhaled_or_intranasal
How it was run: (§4)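 Anesthetized, spontaneously respiring dogs. Heart rate monitored by lead II EKG, with blood pressure taken from the right femoral artery by pressure transducer and recorded on a polygraph. Drug stocks made fresh in distilled water, diluted in physiological saline and kept on ice. Dosing was iv, id or it as listed. The duration of the heart-rate increase was recorded in h, with more than 4 dogs per dose.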

Canis familiaris [17] = test: Bronchodilator activity in dog assessed as time of inhibition of carbachol or histamine-induced bronchoconstriction at 25 to 50 mg/kg, iv relative to control; format: functional, Canis lupus familiaris; details: dose mg/kg 25-50
How it was run: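 Dog airway model: anesthetized, cannulated via a nonbreathing valve, with airway pressure changes recorded after iv carbachol (2–4 μg/kg) or histamine diphosphate (20–50 μg/kg) challenge, each agonist in different animals. Compounds were given iv, intraduodenally or intratracheally from fresh aqueous stocks diluted in saline. Duration (h) of inhibition of induced bronchoconstriction was followed, and the two agonist datasets were pooled.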

Canis familiaris [18] = test: Bronchodilator activity in dog assessed as time of inhibition of carbachol or histamine-induced bronchoconstriction at 520 to 1040 mg/kg, it relative to control; format: functional, Canis lupus familiaris; details: dose mg/kg 520-1040; route endotracheal
How it was run: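 Anesthetized dogs with an airway cannula and a nonbreathing valve. Bronchoconstriction was induced by iv carbachol (2–4 μg/kg) or histamine diphosphate (20–50 μg/kg) and read as change in airway pressure by transducer. Each compound was tested against both agonists in different dogs, and the results were combined and averaged. Effect is % inhibition of control constriction, with at least three dogs per dose. Drugs were dissolved fresh in distilled water, diluted in saline and kept on ice.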

Canis familiaris [19] = test: Bronchodilator activity in dog assessed as degree of inhibition of carbachol or histamine-induced bronchoconstriction at 25 to 50 mg/kg, iv relative to control; format: functional, Canis lupus familiaris; details: dose mg/kg 25-50
How it was run: (§5)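 Anesthetized dogs, trachea cannulated with a nonbreathing valve. Bronchoconstriction induced by iv carbachol (2–4 μg/kg) or histamine diphosphate (20–50 μg/kg) in separate animals, and airway pressure recorded by transducer. Drug stocks were made fresh in distilled water, diluted in saline and kept on ice. Read-out was percent inhibition of control constriction, averaged over at least three dogs per dose at the higher dose. Carbachol and histamine data were combined.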

Canis familiaris [20] = test: Bronchodilator activity in dog assessed as degree of inhibition of carbachol or histamine-induced bronchoconstriction at 520 to 1040 mg/kg, it relative to control; format: functional, Canis lupus familiaris; details: dose mg/kg 520-1040; route endotracheal; how it was run: as §5
Canis familiaris [21] = test: Cardiotoxicity in spontaneously respiring dog assessed as degree of increase in heart rate at 0.3 to 2 mg/kg, iv relative to control; format: toxicity, organism-based, Canis lupus familiaris; design: dose 0.3-2 mg/kg, route intravenous; details: in vivo; how it was run: as §3
Canis familiaris [22] = test: Cardiotoxicity in spontaneously respiring dog assessed as degree of increase in heart rate at 50 to 240 mg/kg, id relative to control; format: toxicity, organism-based, Canis lupus familiaris; design: dose 50-240 mg/kg, route intraduodenal; details: in vivo, other; how it was run: as §3
Canis familiaris [23] = test: Cardiotoxicity in spontaneously respiring dog assessed as degree of increase in heart rate at 125 to 150 mg/kg, it relative to control; format: toxicity, organism-based, Canis lupus familiaris; design: dose 125-150 mg/kg, route endotracheal; details: in vivo, inhaled_or_intranasal; how it was run: as §3
Canis familiaris [24] = test: Cardiotoxicity in spontaneously respiring dog assessed as time of increase in heart rate at 0.3 to 2 mg/kg, iv relative to control; format: toxicity, organism-based, Canis lupus familiaris; design: dose 0.3-2 mg/kg, route intravenous; details: in vivo; how it was run: as §3
Canis familiaris [25] = test: Cardiotoxicity in spontaneously respiring dog assessed as time of increase in heart rate at 50 to 240 mg/kg, id relative to control; format: toxicity, organism-based, Canis lupus familiaris; design: dose 50-240 mg/kg, route intraduodenal; details: in vivo, other; how it was run: as §4
Canis familiaris [26] = test: Cardiotoxicity in spontaneously respiring dog assessed as time of increase in heart rate at 125 to 250 mg/kg, it relative to control; format: toxicity, organism-based, Canis lupus familiaris; design: dose 125-250 mg/kg, route endotracheal; details: in vivo, inhaled_or_intranasal; how it was run: as §3
Canis familiaris [27] = test: Bronchodilator activity in dog assessed as degree of inhibition of carbachol or histamine-induced bronchoconstriction at 125 to 250 mg/kg, it relative to control; format: functional, Canis lupus familiaris; details: dose mg/kg 125-250; route endotracheal; how it was run: as §2
Canis familiaris [28] = test: Bronchodilator activity in dog assessed as time of inhibition of carbachol or histamine-induced bronchoconstriction at 0.3 to 2 mg/kg, iv relative to control; format: functional, Canis lupus familiaris; details: dose mg/kg 0.3-2; how it was run: as §2
Canis familiaris [29] = test: Bronchodilator activity in dog assessed as time of inhibition of carbachol or histamine-induced bronchoconstriction at 50 to 240 mg/kg, id relative to control; format: functional, Canis lupus familiaris; details: dose mg/kg 50-240; route intraduodenal; how it was run: as §2
Canis familiaris [30] = test: Bronchodilator activity in dog assessed as time of inhibition of carbachol or histamine-induced bronchoconstriction at 125 to 250 mg/kg, it relative to control; format: functional, Canis lupus familiaris; details: dose mg/kg 125-250; route endotracheal; how it was run: as §2
Canis familiaris [31] = test: Bronchodilator activity in dog assessed as degree of inhibition of carbachol or histamine-induced bronchoconstriction at 0.3 to 2 mg/kg, iv relative to control; format: functional, Canis lupus familiaris; details: dose mg/kg 0.3-2; how it was run: as §2
Canis familiaris [32] = test: Bronchodilator activity in dog assessed as degree of inhibition of carbachol or histamine-induced bronchoconstriction at 50 to 240 mg/kg, id relative to control; format: functional, Canis lupus familiaris; details: dose mg/kg 50-240; route intraduodenal; how it was run: as §2

SMILES: CC(C)(C)NC[C@H](O)c1ccc(O)c(O)c1
- Activity (Canis familiaris [1]): 40%
- Activity (Canis familiaris [2]): 40%
- Activity (Canis familiaris [3]): 20%
- Time (Canis familiaris [4]): < 0.25 h
- Time (Canis familiaris [5]): 3 h
- Time (Canis familiaris [6]): 1 h
- Time (Canis familiaris [7]): >1 h
- Time (Canis familiaris [8]): 3 h
- Time (Canis familiaris [9]): <2 h
- inhibition (INH) (Canis familiaris [10]): >70%
- inhibition (INH) (Canis familiaris [11]): 45%
- inhibition (INH) (Canis familiaris [12]): >70%

SMILES: CC(=O)Oc1cc([C@@H](O)CNC(C)(C)C)ccc1OC(=O)c1ccc(C)cc1.CS(=O)(=O)O
- Activity (Canis familiaris [13]): 40%
- Activity (Canis familiaris [14]): 5%
- Time (Canis familiaris [15]): < 0.5 h
- Time (Canis familiaris [16]): < 1 h
- Time (Canis familiaris [17]): <1 h
- Time (Canis familiaris [18]): >1 h
- inhibition (INH) (Canis familiaris [19]): >70%
- inhibition (INH) (Canis familiaris [20]): >70%

SMILES: CC(C)NCC(O)c1ccc(O)c(O)c1 (configuration not stated) [ISOPROTERENOL]
- Activity (Canis familiaris [21]): > 60%
- Activity (Canis familiaris [22]): 40%
- Activity (Canis familiaris [23]): 20%
- Time (Canis familiaris [24]): < 0.25 h
- Time (Canis familiaris [25]): 2 h
- Time (Canis familiaris [26]): 1 h
- inhibition (INH) (Canis familiaris [27]): >70%
- Time (Canis familiaris [28]): <1 h
- Time (Canis familiaris [29]): <2 h
- Time (Canis familiaris [30]): <1 h
- inhibition (INH) (Canis familiaris [31]): >70%
- inhibition (INH) (Canis familiaris [32]): 20%
